Data: ChEMBL document CHEMBL4350961, “Discovery of Pyrrolo[3,2- d]pyrimidin-4-one Derivatives as a New Class of Potent and Cell-Active Inhibitors of P300/CBP-Associated Factor Bromodomain” (J Med Chem, 2019)
Activity calls are given as the source filed them. No cut-off for these calls is given here.

Tests used:
[1] = molecular target: Bromodomain-containing protein 9 (Homo sapiens) (UniProt Q9H8M2); assay: Binding affinity to human N-terminal His-tagged BRD9 assessed as change in melting temperature at 10 uM by SYPRO orange dye-based fluorescence assay
Summary of the method: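 Thermal shift with His-tagged human bromodomain at 2 μM final in 10 mM HEPES pH 7.5, 500 mM NaCl. Compound at 10 μM final with 0.1% DMSO; SYPRO Orange at 1:1000. Equilibrated 3 min at 25 °C, then heated from 25 to 95 °C at 1 °C/min. Melting temperature shift taken from fluorescence; at least duplicate.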

[2] = molecular target: Bromodomain adjacent to zinc finger domain protein 2A (Homo sapiens) (UniProt Q9UIF9); assay: Binding affinity to human partial length BAZ2A (M1792 to L1905 residues) expressed in bacterial expression system at 1 uM by BROMOscan assay
Summary of the method: (§1)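 BROMOscan bromodomain cross-screen run by an outside service, compound at 1 µM against 32 recombinant bromodomains. Binding given as percent of control.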

[3] = molecular target: Bromodomain and PHD finger-containing protein 3 (Homo sapiens) (UniProt Q9ULD4); assay: Binding affinity to human partial length BRPF3 (E588 to G701 residues) expressed in bacterial expression system at 1 uM by BROMOscan assay; summary of the method: as §1
[4] = Half life in Sprague-Dawley rat at 10 mg/kg, po administered via gavage by LC-MS/MS analysis; format: ADME, organism-based; settings: in vivo
Summary of the method: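 Male Sprague-Dawley rats, 6–8 weeks old, given a single 10 mg/kg dose by oral gavage (vehicle 2.5% ethanol, 2.5% tween-80 in saline, pH 7.0). Serial jugular blood samples taken and centrifuged to plasma. Plasma protein-precipitated with acetonitrile containing internal standard, then analysed by LC-MS/MS. Noncompartmental fit gave T1/2.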

[5] = Unbound fraction in Sprague-Dawley rat plasma at 1 uM measured after 16 hrs by equilibrium dialysis-based LC-MS/MS analysis; format: ADME, cell-free
[6] = molecular target: Activin receptor type-1 (Homo sapiens) (UniProt Q04771); assay: Inhibition of recombinant human ALK2 (142 to end residues) at 10 uM using casein as substrate measured after 40 mins in presence of [gamma33P]ATP by scintillation counting method
Sequence of Activin receptor type-1 (Homo sapiens) (Q04771 whole entry): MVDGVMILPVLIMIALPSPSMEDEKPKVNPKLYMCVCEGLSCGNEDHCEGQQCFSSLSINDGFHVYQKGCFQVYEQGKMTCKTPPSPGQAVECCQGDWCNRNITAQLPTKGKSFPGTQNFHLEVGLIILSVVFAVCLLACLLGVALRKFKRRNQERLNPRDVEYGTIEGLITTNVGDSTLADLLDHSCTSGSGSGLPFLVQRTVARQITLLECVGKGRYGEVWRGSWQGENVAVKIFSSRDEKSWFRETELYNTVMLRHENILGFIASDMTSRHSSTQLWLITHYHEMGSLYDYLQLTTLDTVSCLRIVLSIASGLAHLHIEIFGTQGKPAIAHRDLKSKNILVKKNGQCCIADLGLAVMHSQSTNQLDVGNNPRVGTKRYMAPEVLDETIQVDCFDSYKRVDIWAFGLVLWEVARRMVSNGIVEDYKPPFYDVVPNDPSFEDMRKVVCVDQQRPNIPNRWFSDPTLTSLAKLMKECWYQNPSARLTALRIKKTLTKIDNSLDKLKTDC

[7] = system: Tyrosine-protein kinase BTK (Homo sapiens), Q06187 [R28H]; assay: Inhibition of full-length recombinant human BTK R28H mutant at 10 uM using LSNLYHQGKFLQTFCGSPLYRRR as substrate measured after 40 mins in presence of [gamma33P]ATP by scintillation counting method
Sequence of Tyrosine-protein kinase BTK (Homo sapiens), Q06187 [R28H] (Q06187 whole entry R28H): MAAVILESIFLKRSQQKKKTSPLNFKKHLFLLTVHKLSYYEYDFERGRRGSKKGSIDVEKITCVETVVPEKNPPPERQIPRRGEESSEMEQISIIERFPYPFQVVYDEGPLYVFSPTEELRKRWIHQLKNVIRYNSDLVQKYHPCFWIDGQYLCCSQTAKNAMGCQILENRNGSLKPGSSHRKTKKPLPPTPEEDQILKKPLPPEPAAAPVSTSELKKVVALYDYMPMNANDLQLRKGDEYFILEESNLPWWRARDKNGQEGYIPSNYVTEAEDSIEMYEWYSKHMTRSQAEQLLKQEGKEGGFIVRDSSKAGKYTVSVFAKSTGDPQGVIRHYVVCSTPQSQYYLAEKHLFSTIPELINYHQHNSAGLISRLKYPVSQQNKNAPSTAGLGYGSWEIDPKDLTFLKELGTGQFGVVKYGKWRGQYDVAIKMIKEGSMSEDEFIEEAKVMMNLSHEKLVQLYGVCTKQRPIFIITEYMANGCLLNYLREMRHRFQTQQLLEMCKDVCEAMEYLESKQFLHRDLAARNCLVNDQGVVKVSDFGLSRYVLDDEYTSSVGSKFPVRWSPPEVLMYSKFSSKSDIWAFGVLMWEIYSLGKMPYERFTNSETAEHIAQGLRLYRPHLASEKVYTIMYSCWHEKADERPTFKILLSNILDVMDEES
Summary of the method: (§2)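 Kinase panel of 422 kinases screened by Eurofins KinaseProfiler at a single test-compound concentration of 10 µM.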

[8] = molecular target: Mast/stem cell growth factor receptor Kit (Homo sapiens) (UniProt P10721); assay: Inhibition of recombinant human c-Kit (544 to end residues) at 10 uM using poly(Glu, Tyr) 4:1 as substrate measured after 40 mins in presence of [gamma33P]ATP by scintillation counting method
[9] = molecular target: Tyrosine-protein kinase CSK (Homo sapiens) (UniProt P41240); assay: Inhibition of full-length recombinant human CSK at 10 uM using poly(Glu, Tyr) 4:1 as substrate measured after 40 mins in presence of [gamma33P]ATP by scintillation counting method; summary of the method: as §2
[10] = system: Epidermal growth factor receptor (Homo sapiens), P00533 [L861Q]; assay: Inhibition of recombinant human EGFR L861Q mutant (696 to end residues) at 10 uM using poly(Glu, Tyr) 4:1 as substrate measured after 40 mins in presence of [gamma33P]ATP by scintillation counting method
[11] = molecular target: Ephrin type-A receptor 3 (Homo sapiens) (UniProt P29320); assay: Inhibition of recombinant human EphA3 (578 to end residues) at 10 uM using poly(Glu, Tyr) 4:1 as substrate measured after 40 mins in presence of [gamma33P]ATP by scintillation counting method
Sequence of Ephrin type-A receptor 3 (Homo sapiens) (P29320 whole entry): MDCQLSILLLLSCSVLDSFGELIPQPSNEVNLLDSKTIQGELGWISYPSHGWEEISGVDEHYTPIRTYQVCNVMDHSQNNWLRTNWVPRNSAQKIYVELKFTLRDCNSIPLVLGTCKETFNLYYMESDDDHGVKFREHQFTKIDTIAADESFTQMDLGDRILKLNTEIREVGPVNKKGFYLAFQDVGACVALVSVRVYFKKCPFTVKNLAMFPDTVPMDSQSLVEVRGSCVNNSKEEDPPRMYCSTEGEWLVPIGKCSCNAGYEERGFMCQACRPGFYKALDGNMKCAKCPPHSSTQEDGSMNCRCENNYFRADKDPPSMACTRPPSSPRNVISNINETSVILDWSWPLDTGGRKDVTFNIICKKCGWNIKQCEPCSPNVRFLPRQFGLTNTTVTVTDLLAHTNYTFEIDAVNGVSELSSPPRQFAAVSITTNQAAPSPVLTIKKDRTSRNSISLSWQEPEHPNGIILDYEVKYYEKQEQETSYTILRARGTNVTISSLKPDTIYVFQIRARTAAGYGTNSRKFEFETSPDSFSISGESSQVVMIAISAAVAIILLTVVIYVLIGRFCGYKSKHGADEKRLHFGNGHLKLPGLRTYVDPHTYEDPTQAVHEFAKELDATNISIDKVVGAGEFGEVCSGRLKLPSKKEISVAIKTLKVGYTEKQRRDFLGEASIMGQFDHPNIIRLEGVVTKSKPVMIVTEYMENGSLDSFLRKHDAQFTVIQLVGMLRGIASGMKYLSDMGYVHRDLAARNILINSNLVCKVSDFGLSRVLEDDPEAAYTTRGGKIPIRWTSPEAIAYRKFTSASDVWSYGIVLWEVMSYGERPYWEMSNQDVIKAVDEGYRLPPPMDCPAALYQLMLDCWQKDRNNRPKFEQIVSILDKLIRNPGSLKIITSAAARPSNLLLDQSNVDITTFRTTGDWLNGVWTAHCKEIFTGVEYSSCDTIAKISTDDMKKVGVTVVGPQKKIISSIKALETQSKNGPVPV

[12] = molecular target: Rhodopsin kinase GRK7 (Homo sapiens) (UniProt Q8WTQ7); assay: Inhibition of recombinant full-length human GRK7 at 10 uM using casein as substrate measured after 40 mins in presence of [gamma33P]ATP by scintillation counting method
[13] = molecular target: LIM domain kinase 2 (Homo sapiens) (UniProt P53671); assay: Inhibition of recombinant human LIMK2 at 10 uM by radiometric method
Sequence of LIM domain kinase 2 (Homo sapiens) (P53671 whole entry, looked up, the tested form may be a part): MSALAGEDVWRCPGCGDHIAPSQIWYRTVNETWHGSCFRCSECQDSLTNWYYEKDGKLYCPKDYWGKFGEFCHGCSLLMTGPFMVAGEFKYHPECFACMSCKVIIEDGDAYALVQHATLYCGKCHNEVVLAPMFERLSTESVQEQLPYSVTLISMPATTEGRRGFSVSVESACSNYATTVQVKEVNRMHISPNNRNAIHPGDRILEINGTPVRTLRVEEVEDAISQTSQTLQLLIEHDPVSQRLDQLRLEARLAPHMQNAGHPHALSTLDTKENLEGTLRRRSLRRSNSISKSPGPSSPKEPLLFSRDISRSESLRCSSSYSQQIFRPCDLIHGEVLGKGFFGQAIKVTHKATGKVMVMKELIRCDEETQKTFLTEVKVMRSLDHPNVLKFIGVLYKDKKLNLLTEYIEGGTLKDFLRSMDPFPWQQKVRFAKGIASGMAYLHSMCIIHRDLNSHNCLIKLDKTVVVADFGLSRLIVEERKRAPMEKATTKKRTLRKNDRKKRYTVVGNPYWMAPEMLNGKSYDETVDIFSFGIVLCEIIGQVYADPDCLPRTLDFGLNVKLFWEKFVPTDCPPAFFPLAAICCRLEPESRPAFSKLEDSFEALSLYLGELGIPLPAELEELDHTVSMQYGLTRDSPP

Homo sapiens = organism: Homo sapiens; assay: Inhibition of recombinant human Mer H628Q/R794A mutant (557 to 882 residues) at 10 uM using GGMEDIYFEFMGGKKK as substrate measured after 40 mins in presence of [gamma33P]ATP by scintillation counting method
[14] = molecular target: Serine/threonine-protein kinase 26 (Homo sapiens) (UniProt Q9P289); assay: Inhibition of recombinant human MST4 (4 to 304 residues) at 10 uM using RLGRDKYKTLRQIRQ as substrate measured after 40 mins in presence of [gamma33P]ATP by scintillation counting method
[15] = molecular target: Serine/threonine-protein kinase 38-like (Homo sapiens) (UniProt Q9Y2H1); assay: Inhibition of recombinant human NDR2 (83 to end residues) at 10 uM using RSRSRSRSRSRSRSR as substrate measured after 40 mins in presence of [gamma33P]ATP by scintillation counting method
[16] = molecular target: Serine/threonine-protein kinase PAK 5 (Homo sapiens) (UniProt Q9P286); assay: Inhibition of recombinant human PAK5 (425 to end residues) at 10 uM using RRRLSFAEPG as substrate measured after 40 mins in presence of [gamma33P]ATP by scintillation counting method
[17] = molecular target: Eukaryotic translation initiation factor 2-alpha kinase 3 (Homo sapiens) (UniProt Q9NZJ5); assay: Inhibition of recombinant human PEK (536 to end residues) at 10 uM using RSRSRSRSRSRSRSR as substrate measured after 40 mins in presence of [gamma33P]ATP by scintillation counting method
[18] = system: Dual specificity protein kinase TTK (Homo sapiens), P33981 [S389A]; assay: Inhibition of recombinant full-length human TTK S389A mutant at 10 uM using MBP as substrate measured after 40 mins in presence of [gamma33P]ATP by scintillation counting method
[19] = molecular target: Wee1-like protein kinase 2 (Homo sapiens) (UniProt P0C1S8); assay: Inhibition of recombinant full-length human WEE1b at 10 uM using LSNLYHQGKFLQTFCGSPLYRRR as substrate measured after 120 mins in presence of [gamma33P]ATP by scintillation counting method
[20] = molecular target: Serine/threonine-protein kinase WNK2 (Homo sapiens) (UniProt Q9Y3S1); assay: Inhibition of human WNK2 (166 to 489 residues) using myelin basic protein as substrate measured after 40 mins in presence of [gamma33P]ATP by scintillation counting method
Sequence of Serine/threonine-protein kinase WNK2 (Homo sapiens) (Q9Y3S1 whole entry, the tested form may be a part): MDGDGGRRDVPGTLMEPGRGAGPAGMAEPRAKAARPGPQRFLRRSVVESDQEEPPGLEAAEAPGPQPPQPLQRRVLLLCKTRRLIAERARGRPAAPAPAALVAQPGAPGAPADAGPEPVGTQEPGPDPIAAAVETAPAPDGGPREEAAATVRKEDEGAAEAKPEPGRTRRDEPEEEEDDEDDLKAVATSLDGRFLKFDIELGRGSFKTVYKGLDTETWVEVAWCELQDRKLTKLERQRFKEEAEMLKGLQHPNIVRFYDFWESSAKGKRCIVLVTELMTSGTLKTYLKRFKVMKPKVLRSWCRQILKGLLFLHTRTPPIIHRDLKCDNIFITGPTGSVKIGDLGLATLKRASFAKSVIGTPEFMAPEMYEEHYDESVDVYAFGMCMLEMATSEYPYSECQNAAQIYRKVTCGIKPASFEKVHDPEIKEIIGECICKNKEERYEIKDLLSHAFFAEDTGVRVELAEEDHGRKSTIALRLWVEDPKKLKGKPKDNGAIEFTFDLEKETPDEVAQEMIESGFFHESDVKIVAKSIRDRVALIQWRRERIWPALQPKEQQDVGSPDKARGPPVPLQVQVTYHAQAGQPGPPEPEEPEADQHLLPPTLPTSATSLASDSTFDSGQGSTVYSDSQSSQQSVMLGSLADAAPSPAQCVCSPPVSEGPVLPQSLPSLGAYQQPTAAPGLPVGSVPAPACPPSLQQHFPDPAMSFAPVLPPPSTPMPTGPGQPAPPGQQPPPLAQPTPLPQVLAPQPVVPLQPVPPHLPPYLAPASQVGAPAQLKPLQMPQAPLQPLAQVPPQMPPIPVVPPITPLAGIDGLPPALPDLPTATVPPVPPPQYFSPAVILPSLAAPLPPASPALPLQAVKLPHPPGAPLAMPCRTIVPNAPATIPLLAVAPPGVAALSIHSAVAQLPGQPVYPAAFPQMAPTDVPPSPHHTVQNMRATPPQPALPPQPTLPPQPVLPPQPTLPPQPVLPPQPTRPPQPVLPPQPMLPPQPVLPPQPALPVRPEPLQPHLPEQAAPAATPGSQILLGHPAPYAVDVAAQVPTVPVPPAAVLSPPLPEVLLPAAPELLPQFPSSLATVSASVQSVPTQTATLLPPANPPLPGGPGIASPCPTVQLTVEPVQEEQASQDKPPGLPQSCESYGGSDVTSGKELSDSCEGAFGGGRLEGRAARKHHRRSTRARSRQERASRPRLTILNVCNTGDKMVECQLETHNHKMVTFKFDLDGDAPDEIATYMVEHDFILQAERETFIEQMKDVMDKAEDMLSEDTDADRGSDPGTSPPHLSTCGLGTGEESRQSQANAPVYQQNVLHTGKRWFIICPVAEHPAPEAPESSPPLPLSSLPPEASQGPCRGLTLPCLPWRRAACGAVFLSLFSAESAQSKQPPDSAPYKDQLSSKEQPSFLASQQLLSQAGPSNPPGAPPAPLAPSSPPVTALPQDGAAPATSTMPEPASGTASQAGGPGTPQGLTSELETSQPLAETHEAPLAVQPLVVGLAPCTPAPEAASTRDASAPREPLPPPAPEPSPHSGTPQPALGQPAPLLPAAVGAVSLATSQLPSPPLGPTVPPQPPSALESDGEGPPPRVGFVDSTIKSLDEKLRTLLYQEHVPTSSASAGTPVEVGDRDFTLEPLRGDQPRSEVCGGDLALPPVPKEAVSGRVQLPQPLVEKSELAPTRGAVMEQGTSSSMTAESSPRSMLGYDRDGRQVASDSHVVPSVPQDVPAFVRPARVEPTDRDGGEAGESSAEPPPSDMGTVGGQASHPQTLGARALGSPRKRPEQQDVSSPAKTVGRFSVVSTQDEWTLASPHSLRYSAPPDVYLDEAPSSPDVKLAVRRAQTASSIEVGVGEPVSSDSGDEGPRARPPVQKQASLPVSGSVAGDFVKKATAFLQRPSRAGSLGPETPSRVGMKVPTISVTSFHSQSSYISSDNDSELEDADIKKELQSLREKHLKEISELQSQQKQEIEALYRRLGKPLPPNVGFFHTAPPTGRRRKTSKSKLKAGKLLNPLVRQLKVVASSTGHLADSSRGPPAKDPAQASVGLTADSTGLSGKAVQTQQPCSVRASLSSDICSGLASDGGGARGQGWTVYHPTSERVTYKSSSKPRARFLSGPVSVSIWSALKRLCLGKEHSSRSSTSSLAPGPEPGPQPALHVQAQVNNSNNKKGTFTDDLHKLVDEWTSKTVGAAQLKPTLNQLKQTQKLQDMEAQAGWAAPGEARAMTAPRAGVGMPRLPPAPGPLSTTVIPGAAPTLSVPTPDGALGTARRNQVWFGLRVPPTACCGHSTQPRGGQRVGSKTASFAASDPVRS

[21] = molecular target: Phosphatidylinositol 4-phosphate 3-kinase C2 domain-containing subunit alpha (Homo sapiens) (UniProt O00443); assay: Inhibition of recombinant human PI3KC2alpha (299 to end residues) at 10 uM using phosphatidylinositol as substrate measured after 40 mins by HTRF assay

## CN1C[C@H](Nc2nc3cc[nH]c3c(=O)n2C)C[C@H](c2ccc3c(c2)OCCO3)C1
[1]
  ΔTm: 2.1 °C
[2]
  Activity: Active
[3]
  Activity: Active
[4]
  half-life: 1.51 h
[5]
  fraction unbound at 16 h, 1 µM: 0.058
[6]
  inhibition: inactive
[7]
  inhibition: inactive
[8]
  inhibition: inactive
[9]
  inhibition: inactive
[10]
  inhibition: inactive
[11]
  inhibition: inactive
[12]
  inhibition: inactive
[13]
  inhibition: inactive
Homo sapiens
  inhibition: inactive
[14]
  inhibition: inactive
[15]
  inhibition: inactive
[16]
  inhibition: inactive
[17]
  inhibition: inactive
[18]
  inhibition: inactive
[19]
  inhibition: inactive
[20]
  inhibition: inactive
[21]
  inhibition: inactive
